Our source for the Activity values is ChEMBL document CHEMBL1122887, “Structure-activity studies on the N-terminal region of growth hormone releasing factor” (1985).

The structures appear in SMILES notation. Calls of active or inactive are those of the source.

Test [1] concerns Rattus norvegicus. Briefly: Effect on plasma growth hormone in anesthetized rat at a dose of 5 ug/100 g of body weight. It is filed as functional. In a few lines: (§1)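 Male Charles River rats (175–350 g) anesthetized with sodium pentobarbital (6 mg/100 g body wt); 30 min later, 6–9 per group received a single subcutaneous 0.5-mL injection of saline, GRF(1-29)NH₂ reference, or one of two analogue doses. Jugular vein blood was drawn 15 min post-injection, and plasma GH was measured by radioimmunoassay, reported as ng/mL ± SE.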

For test [2], the system named is Rattus norvegicus. Briefly: Effect on plasma growth hormone in anesthetized rat at a dose of 10 ug/100 g of body weight. It is filed as functional. In a few lines:
as §1

For test [3], the system named is Rattus norvegicus. Briefly: Percent growth hormone releasing activity in anesthetized rat relative to hpGRF (1-29)NH2; Not active. The test is classed as functional, organism-based. In a few lines:
(§2)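 In pentobarbital-anesthetized male Charles River rats (6–9/group), two subcutaneous analogue doses and GRF(1-29)NH₂ reference doses were given. Plasma GH was measured by radioimmunoassay in jugular blood taken 15 min post-injection. Relative potency with 95% confidence limits came from a four-point assay design by Pugsley's method. Not active means no activity at the doses tested.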

Test [4] relates to Rattus norvegicus. Briefly: Effect on plasma growth hormone in anesthetized rat at a dose of 4 ug/100 g of body weight. It is filed as functional. In a few lines: as §1
The test system of test [5] is Rattus norvegicus. Briefly: Percent growth hormone releasing activity in anesthetized rat relative to hpGRF (1-29)NH2. The test is classed as functional. An outline of the steps:
as §2

The subject of test [6] is Rattus norvegicus. Briefly: Effect on plasma growth hormone in anesthetized rat at a dose of 20 ug/100 g of body weight. The test is classed as functional. An outline of the steps: as §1
In test [7] the test system is Rattus norvegicus. Briefly: Effect on plasma growth hormone in anesthetized rat at a dose of 50 ug/100 g of body weight. It is filed as functional. In a few lines: as §1
Test [8] concerns Rattus norvegicus. Briefly: Effect on plasma growth hormone in anesthetized rat at a dose of 125 ug/100 g of body weight. It is filed as functional. An outline of the steps: as §1
Test [9] deals with Rattus norvegicus. Briefly: Effect on plasma growth hormone in anesthetized rat at a dose of 0.25 ug/100 g of body weight. The test is classed as functional. In a few lines: as §1
The test system of test [10] is Rattus norvegicus. Briefly: Effect on plasma growth hormone in anesthetized rat at a dose of 0.62 ug/100 g of body weight. It is filed as functional. An outline of the steps:
as §1

Test [11] deals with Rattus norvegicus. Briefly: Effect on plasma growth hormone in anesthetized rat at a dose of 3 ug/100 g of body weight. It is filed as functional. An outline of the steps: as §1
The test system of test [12] is Rattus norvegicus. Briefly: Effect on plasma growth hormone in anesthetized rat at a dose of 1.2 ug/100 g of body weight. The test is classed as functional. An outline of the steps:
as §1

The test system of test [13] is Rattus norvegicus. Briefly: Effect on plasma growth hormone in anesthetized rat at a dose of 32 ug/100 g of body weight. It is filed as functional. An outline of the steps:
as §1

Test [14] concerns Rattus norvegicus. Briefly: Effect on plasma growth hormone in anesthetized rat at a dose of 16 ug/100 g of body weight. The test is classed as functional. In a few lines: as §1

As to `CC[C@H](C)[C@H](NC(=O)[C@H](C)NC(=O)[C@H](CC(=O)O)NC(=O)[C@@H](Cc1ccccc1)NC(=O)[C@H](Cc1ccc(O)cc1)NC(C)=O)C(=O)N[C@@H](Cc1ccccc1)C(=O)N[C@H](C(=O)N[C@@H](CC(N)=O)C(=O)N[C@@H](CO)C(=O)N[C@@H](Cc1ccc(O)cc1)C(=O)N[C@@H](CCCN=C(N)N)C(=O)N[C@@H](CCCCN)C(=O)N[C@H](C(=O)N[C@@H](CC(C)C)C(=O)NCC(=O)N[C@@H](CCC(N)=O)C(=O)N[C@@H](CC(C)C)C(=O)N[C@@H](CO)C(=O)N[C@@H](C)C(=O)N[C@@H](CCCN=C(N)N)C(=O)N[C@@H](CCCCN)C(=O)N[C@@H](CC(C)C)C(=O)N[C@@H](CC(C)C)C(=O)N[C@@H](CCC(N)=O)C(=O)N[C@@H](CC(=O)O)C(=O)N[C@H](C(=O)N[C@@H](CCSC)C(=O)N[C@@H](CO)C(=O)N[C@@H](CCCN=C(N)N)C(N)=O)[C@@H](C)CC)C(C)C)[C@@H](C)O`, the Activity in the test with Rattus norvegicus [1] came to 475 ng/mL; in the test on Rattus norvegicus [2] it was 422 ng/mL. Further, in the test with Rattus norvegicus [3], the result was inactive.
For the molecule `CC[C@H](C)[C@H](NC(=O)[C@H](C)NC(=O)[C@H](CC(=O)O)NC(=O)[C@H](C)NC(=O)[C@@H](N)Cc1ccc(O)cc1)C(=O)N[C@@H](Cc1ccccc1)C(=O)N[C@H](C(=O)N[C@H](CC(N)=O)C(=O)N[C@@H](CO)C(=O)N[C@@H](Cc1ccc(O)cc1)C(=O)N[C@@H](CCCN=C(N)N)C(=O)N[C@@H](CCCCN)C(=O)N[C@H](C(=O)N[C@@H](CC(C)C)C(=O)NCC(=O)N[C@@H](CCC(N)=O)C(=O)N[C@@H](CC(C)C)C(=O)N[C@@H](CO)C(=O)N[C@@H](C)C(=O)N[C@@H](CCCN=C(N)N)C(=O)N[C@@H](CCCCN)C(=O)N[C@@H](CC(C)C)C(=O)N[C@@H](CC(C)C)C(=O)N[C@@H](CCC(N)=O)C(=O)N[C@@H](CC(=O)O)C(=O)N[C@H](C(=O)N[C@@H](CCSC)C(=O)N[C@@H](CO)C(=O)N[C@@H](CCCN=C(N)N)C(N)=O)[C@@H](C)CC)C(C)C)[C@@H](C)O`, the Activity in the test with Rattus norvegicus [4] is 1296 ng/mL; in the test on Rattus norvegicus [5], 221%; with Rattus norvegicus [2], 2397 ng/mL.
As for `CC[C@H](C)[C@H](NC(=O)[C@H](C)NC(=O)[C@H](CC(=O)O)NC(=O)[C@H](C)NC(=O)[C@@H](N)Cc1ccc(O)cc1)C(=O)N[C@@H](Cc1ccccc1)C(=O)N[C@H](C(=O)N[C@@H](CC(N)=O)C(=O)N[C@@H](CO)C(=O)N[C@@H](Cc1ccc(O)cc1)C(=O)N[C@@H](CCCN=C(N)N)C(=O)N[C@@H](CCCCN)C(=O)N[C@H](C(=O)N[C@@H](CC(C)C)C(=O)NCC(=O)N[C@@H](CCC(N)=O)C(=O)N[C@@H](CC(C)C)C(=O)N[C@@H](CO)C(=O)N[C@@H](C)C(=O)N[C@@H](CCCN=C(N)N)C(=O)N[C@@H](CCCCN)C(=O)N[C@@H](CC(C)C)C(=O)N[C@@H](CC(C)C)C(=O)N[C@@H](CCC(N)=O)C(=O)N[C@@H](CC(=O)O)C(=O)N[C@H](C(=O)N[C@@H](CCSC)C(=O)N[C@@H](CO)C(=O)N[C@@H](CCCN=C(N)N)C(N)=O)[C@@H](C)CC)C(C)C)[C@@H](C)O`, the Activity in the test on Rattus norvegicus [6] was 1781 ng/mL.
For the molecule `CC[C@H](C)[C@H](NC(=O)[C@H](C)NC(=O)[C@H](CC(=O)O)NC(=O)[C@@H](C)NC(=O)[C@@H](Cc1ccc(O)cc1)NC(C)=O)C(=O)N[C@@H](Cc1ccccc1)C(=O)N[C@H](C(=O)N[C@@H](CC(N)=O)C(=O)N[C@@H](CO)C(=O)N[C@@H](Cc1ccc(O)cc1)C(=O)N[C@@H](CCCN=C(N)N)C(=O)N[C@@H](CCCCN)C(=O)N[C@H](C(=O)N[C@@H](CC(C)C)C(=O)NCC(=O)N[C@@H](CCC(N)=O)C(=O)N[C@@H](CC(C)C)C(=O)N[C@@H](CO)C(=O)N[C@@H](C)C(=O)N[C@@H](CCCN=C(N)N)C(=O)N[C@@H](CCCCN)C(=O)N[C@@H](CC(C)C)C(=O)N[C@@H](CC(C)C)C(=O)N[C@@H](CCC(N)=O)C(=O)N[C@@H](CC(=O)O)C(=O)N[C@H](C(=O)N[C@@H](CCSC)C(=O)N[C@@H](CO)C(=O)N[C@@H](CCCN=C(N)N)C(N)=O)[C@@H](C)CC)C(C)C)[C@@H](C)O` (stereo in doubt; 5), the figures for the Activity with Rattus norvegicus [7], in the test with Rattus norvegicus [5] and with Rattus norvegicus [8] were 435 ng/mL, below 5% and 670 ng/mL, respectively.
Turning to `CC[C@H](C)[C@H](NC(=O)[C@H](C)NC(=O)[C@H](CC(=O)O)NC(=O)[C@@H](C)NC(=O)[C@@H](Cc1ccc(O)cc1)NC(C)=O)C(=O)N[C@@H](Cc1ccccc1)C(=O)N[C@H](C(=O)N[C@@H](CC(N)=O)C(=O)N[C@@H](CO)C(=O)N[C@@H](Cc1ccc(O)cc1)C(=O)N[C@@H](CCCN=C(N)N)C(=O)N[C@@H](CCCCN)C(=O)N[C@H](C(=O)N[C@@H](CC(C)C)C(=O)NCC(=O)N[C@@H](CCC(N)=O)C(=O)N[C@@H](CC(C)C)C(=O)N[C@@H](CO)C(=O)N[C@@H](C)C(=O)N[C@@H](CCCN=C(N)N)C(=O)N[C@@H](CCCCN)C(=O)N[C@@H](CC(C)C)C(=O)N[C@@H](CC(C)C)C(=O)N[C@@H](CCC(N)=O)C(=O)N[C@@H](CC(=O)O)C(=O)N[C@H](C(=O)N[C@@H](CCSC)C(=O)N[C@@H](CO)C(=O)N[C@@H](CCCN=C(N)N)C(N)=O)[C@@H](C)CC)C(C)C)[C@@H](C)O` (stereo in doubt; 12), the Activity with Rattus norvegicus [5] stood at 3817%; with Rattus norvegicus [9], 1235 ng/mL; in the test on Rattus norvegicus [10], 2386 ng/mL.
For `CC[C@H](C)[C@H](NC(=O)[C@H](C)NC(=O)[C@H](CC(=O)O)NC(=O)[C@@H](C)NC(=O)[C@@H](Cc1ccc(O)cc1)NC(C)=O)C(=O)N[C@@H](Cc1ccccc1)C(=O)N[C@H](C(=O)N[C@@H](CC(N)=O)C(=O)N[C@@H](CO)C(=O)N[C@@H](Cc1ccc(O)cc1)C(=O)N[C@@H](CCCN=C(N)N)C(=O)N[C@@H](CCCCN)C(=O)N[C@H](C(=O)N[C@@H](CC(C)C)C(=O)NCC(=O)N[C@@H](CCC(N)=O)C(=O)N[C@@H](CC(C)C)C(=O)N[C@@H](CO)C(=O)N[C@@H](C)C(=O)N[C@@H](CCCN=C(N)N)C(=O)N[C@@H](CCCCN)C(=O)N[C@@H](CC(C)C)C(=O)N[C@@H](CC(C)C)C(=O)N[C@@H](CCC(N)=O)C(=O)N[C@@H](CC(=O)O)C(=O)N[C@H](C(=O)N[C@@H](CCSC)C(=O)N[C@@H](CO)C(=O)N[C@@H](CCCN=C(N)N)C(N)=O)[C@@H](C)CC)C(C)C)[C@@H](C)O` (stereo in doubt; 13), the Activity turned out to be 1297% in the test on Rattus norvegicus [5], 3504 ng/mL with Rattus norvegicus [11] and 1329 ng/mL in the test on Rattus norvegicus [12].
Regarding `CC[C@H](C)[C@H](NC(=O)[C@H](C)NC(=O)[C@H](CC(=O)O)NC(=O)[C@@H](C)NC(=O)[C@@H](Cc1ccc(O)cc1)NC(C)=O)C(=O)N[C@@H](Cc1ccccc1)C(=O)N[C@H](C(=O)N[C@@H](CC(N)=O)C(=O)N[C@@H](CO)C(=O)N[C@@H](Cc1ccc(O)cc1)C(=O)N[C@@H](CCCN=C(N)N)C(=O)N[C@@H](CCCCN)C(=O)N[C@H](C(=O)N[C@@H](CC(C)C)C(=O)NCC(=O)N[C@@H](CCC(N)=O)C(=O)N[C@@H](CC(C)C)C(=O)N[C@@H](CO)C(=O)N[C@@H](C)C(=O)N[C@@H](CCCN=C(N)N)C(=O)N[C@@H](CCCCN)C(=O)N[C@@H](CC(C)C)C(=O)N[C@@H](CC(C)C)C(=O)N[C@@H](CCC(N)=O)C(=O)N[C@@H](CC(=O)O)C(=O)N[C@H](C(=O)N[C@@H](CCSC)C(=O)N[C@@H](CO)C(=O)N[C@@H](CCCN=C(N)N)C(N)=O)[C@@H](C)CC)C(C)C)[C@@H](C)O` (stereo in doubt; 19), the Activity with Rattus norvegicus [13] amounted to 2378 ng/mL; in the test on Rattus norvegicus [5], 52%; in the test with Rattus norvegicus [14] it was 504 ng/mL.
